PubChem BioAssay
The source made the active and inactive calls.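 Rule for the calls, unless noted: active = calcium signal cut by more than 3 SD below the full-agonist control yet still positive, in both repeats and the earlier primary screen; inactive = the rest.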

Tested on: TRPC4 beta (transient receptor potential cation channel C4), mouse
Test: positive allosteric modulators of mouse TRPC4, confirmation, cell-based, Fluo-4, HEK293 TRPC4beta/mu-opioid (AID 2555;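 active = primary screen hit whose calcium fluorescence ratio, in both repeats, exceeds the weak agonist control mean by 3 SD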)
Conditions: DAMGO EC20, Fluo-4 calcium flux, at 10 µM; hits give high values

Structure (SMILES) | outcome | potentiation
O=C(NC(=S)NNC(=O)[C@H]1C[C@@H]1c1ccccc1)c1cccc(F)c1 | inactive | –
NCCCn1c(C(=O)c2cc(Cl)c(N)c(Cl)c2)c2ccccc2[n+]1[O-] | inactive | –
COC(=O)c1ccccc1N=Nc1c(N)[nH][nH]c1=O | – | 54% (active)
O=C(CNS(=O)(=O)c1ccc2ccccc2c1)NCCc1ccccn1 | inactive | –
CC(c1cccnc1)N(CCN(C)C)C(=O)Nc1ccc(Cl)c(Cl)c1 (stereo not drawn) | inactive | –
Cc1ccc(C(=O)NC(=S)NNC(=O)c2ccccc2)cc1 | inactive | –
C=CCn1c(CCNC(=O)c2ccco2)nc2ccccc21 | inactive | –
CCOC(=O)[C@@H]1CCNC[C@@H]1c1ccccc1 | inactive | –
Cc1sc2nc(CSc3ccccc3)nc(NCCN(C)C)c2c1C | inactive | –
O=C(NCCc1cccc(Cl)c1)c1ccc(OC2CCN(Cc3ccccn3)CC2)cc1 | inactive | –
CCOC(=O)C1(CCCc2ccccc2)CCN(Cc2cn(CC)nc2C)CC1 | inactive | –
CCCN(CCC)CCCNC(=O)C1CCN(S(=O)(=O)c2cccc3nsnc23)CC1 | inactive | –
CCN1C(=O)c2cccc3c(S(=O)(=O)Nc4ccccc4OC)ccc1c23 | inactive | –
CCCN(CCC)CCCNC(=O)C1CCC(CNS(=O)(=O)c2cccc3nsnc23)CC1 (stereo not drawn) | inactive | –
CCN1CCN(c2ccc(S(=O)(=O)N3CCCCC3)cc2NC(=O)C(C)Oc2ccc(F)cc2)CC1 (stereo not drawn) | inactive | –
O=C(Nc1nnc(-c2ccccc2Cl)o1)c1nc2ccccc2s1 | inactive | –
COc1ccc(-c2nn(-c3ccccc3)cc2CNCc2cccnc2)c(F)c1 | inactive | –
Cc1ccc2oc(=O)c3cnn(CC(=O)NC4CCN(Cc5ccccc5)CC4)c3c2c1 | inactive | –
CCCCC(=O)NNC(=S)NC(=O)c1ccc(C)cc1 | inactive | –
COc1cc(/C=C/C(=O)c2ccc3c(c2)OCO3)cc(Cl)c1O | inactive | –

Structure (SMILES) | outcome | potentiation
CN(C)C(CNC(=O)C1CC(=O)N(Cc2ccccc2)C1)c1ccccc1 (stereo not drawn) | inactive | –
Cc1ccccc1OCC(=O)NNC(=S)NC(=O)c1ccco1 | inactive | –
O=C(CCc1ccccc1)NNC(=S)NC(=O)c1ccc(Cl)cc1 | inactive | –
CN(CCOc1ccc(Cl)cc1)CC(O)c1ccccc1 (stereo not drawn) | inactive | –
Cc1onc(-c2ccccc2)c1C(=O)NC(=S)NNC(=O)c1ccco1 | inactive | –
CC(NCCC1(Cc2ccccc2Cl)CCOC(C)(C)C1)c1cccs1 (stereo not drawn) | inactive | –
CN(C)C(CNC(=S)Nc1ccc(F)cc1)c1cccnc1 (stereo not drawn) | inactive | –
O=C(COc1ccccc1)NNC(=S)NC(=O)c1ccc(Cl)cc1Cl | inactive | –
CCN1CCN(c2c(S(=O)(=O)c3ccc(C)c(C)c3)cnc3ccc(F)cc23)CC1 | inactive | –
COc1ccc(C(CNC(=O)c2cccc(NS(=O)(=O)c3ccc(C)c(F)c3)c2)N(C)C)cc1 (stereo not drawn) | inactive | –
CCOC(=O)C1(CCOc2ccccc2)CCN(Cc2cnc(C)s2)CC1 | inactive | –
COc1ccc(/C=C/CN2CCCC(C(=O)c3ccc(OC)c(F)c3)C2)cc1 (stereo not drawn) | inactive | –
O=S(=O)(c1ccc(Cl)cc1)N1CCN2CCCC2C1 (stereo not drawn) | inactive | –
OC(CNC1CCCc2ccccc21)COc1ccc2ccccc2c1 (stereo not drawn) | inactive | –
Cc1ccc2[nH]c3c(=O)n(CCc4cnc[nH]4)cnc3c2c1 | inactive | –
Cc1ccn2cc(CCNC(=O)C3CC=CCC3C(=O)O)nc2c1 (stereo not drawn) | inactive | –
CCOC(=O)C1(CCOc2ccccc2)CCN(Cc2ccc(OC)c(O)c2)CC1 | inactive | –
Cc1cc(OCCCn2ccnc2)cc(C)c1Cl | inactive | –
CCn1cc(CN2CCCC(C(=O)Nc3ccc(-c4nc5ccccc5[nH]4)cc3)C2)c(C)n1 (stereo not drawn) | inactive | –

Biological target: Short transient receptor potential channel 4 (Mus musculus) (UniProt Q9QUQ5)
Test: inhibitors of mouse TRPC4 channel, confirmation, cell-based, Fluo4, HEK293 TRPC4beta/mu-opioid (AID 2636)
Conditions: DAMGO, Fluo4 calcium flux, at 10 µM; hits give high values
Method in brief: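 System: HEK293 stable line with TRPC4beta plus mu-opioid receptor; reagent: DAMGO, mu-opioid agonist, submaximal dose then maximally activating dose; doses: single final compound concentration of 10 µM; times: compound pre-incubation 110 s before DAMGO; technique: Fluo4 calcium flux fluorescence, kinetic read; repeats: duplicate wells for each compound, averaged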

Chain of Short transient receptor potential channel 4 (Mus musculus) (Q9QUQ5 whole entry, looked up): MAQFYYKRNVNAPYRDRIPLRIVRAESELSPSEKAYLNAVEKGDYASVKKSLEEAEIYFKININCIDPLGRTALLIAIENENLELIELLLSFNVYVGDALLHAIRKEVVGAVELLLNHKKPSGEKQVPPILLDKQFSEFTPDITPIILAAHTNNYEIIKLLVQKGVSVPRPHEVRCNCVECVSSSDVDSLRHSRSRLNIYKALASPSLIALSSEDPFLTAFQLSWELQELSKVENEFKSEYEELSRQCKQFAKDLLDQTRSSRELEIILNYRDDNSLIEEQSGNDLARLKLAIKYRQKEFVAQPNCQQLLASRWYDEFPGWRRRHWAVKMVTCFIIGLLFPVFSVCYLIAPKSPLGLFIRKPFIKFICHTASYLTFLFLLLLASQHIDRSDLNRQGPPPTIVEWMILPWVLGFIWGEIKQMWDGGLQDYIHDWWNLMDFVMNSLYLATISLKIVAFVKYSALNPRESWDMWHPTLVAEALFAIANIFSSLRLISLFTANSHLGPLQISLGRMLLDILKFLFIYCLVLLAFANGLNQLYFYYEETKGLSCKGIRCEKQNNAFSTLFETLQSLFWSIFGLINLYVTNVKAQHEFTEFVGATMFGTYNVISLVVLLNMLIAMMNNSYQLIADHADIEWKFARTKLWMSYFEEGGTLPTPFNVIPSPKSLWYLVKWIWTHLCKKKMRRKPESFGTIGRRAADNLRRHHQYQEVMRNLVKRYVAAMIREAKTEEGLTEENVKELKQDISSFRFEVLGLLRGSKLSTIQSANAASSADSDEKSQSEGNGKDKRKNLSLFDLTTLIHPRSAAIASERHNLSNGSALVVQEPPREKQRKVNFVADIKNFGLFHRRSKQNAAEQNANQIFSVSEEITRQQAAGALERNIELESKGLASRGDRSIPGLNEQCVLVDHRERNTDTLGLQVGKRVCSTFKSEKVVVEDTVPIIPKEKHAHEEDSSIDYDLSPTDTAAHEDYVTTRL

Structure (SMILES) | outcome | inhibition
O=C(NC(=S)NNC(=O)[C@H]1C[C@@H]1c1ccccc1)c1cccc(F)c1 | inactive | –
NCCCn1c(C(=O)c2cc(Cl)c(N)c(Cl)c2)c2ccccc2[n+]1[O-] | – | 83% (active)
COC(=O)c1ccccc1N=Nc1c(N)[nH][nH]c1=O | inactive | –
O=C(CNS(=O)(=O)c1ccc2ccccc2c1)NCCc1ccccn1 | inactive | –
CC(c1cccnc1)N(CCN(C)C)C(=O)Nc1ccc(Cl)c(Cl)c1 (stereo not drawn) | inactive | –
Cc1ccc(C(=O)NC(=S)NNC(=O)c2ccccc2)cc1 | inactive | –
C=CCn1c(CCNC(=O)c2ccco2)nc2ccccc21 | inactive | –
CCOC(=O)[C@@H]1CCNC[C@@H]1c1ccccc1 | inactive | –
Cc1sc2nc(CSc3ccccc3)nc(NCCN(C)C)c2c1C | inactive | –
O=C(NCCc1cccc(Cl)c1)c1ccc(OC2CCN(Cc3ccccn3)CC2)cc1 | inactive | –
CCOC(=O)C1(CCCc2ccccc2)CCN(Cc2cn(CC)nc2C)CC1 | inactive | –
CCCN(CCC)CCCNC(=O)C1CCN(S(=O)(=O)c2cccc3nsnc23)CC1 | inactive | –
CCN1C(=O)c2cccc3c(S(=O)(=O)Nc4ccccc4OC)ccc1c23 | inactive | –
CCCN(CCC)CCCNC(=O)C1CCC(CNS(=O)(=O)c2cccc3nsnc23)CC1 (stereo not drawn) | inactive | –
CCN1CCN(c2ccc(S(=O)(=O)N3CCCCC3)cc2NC(=O)C(C)Oc2ccc(F)cc2)CC1 (stereo not drawn) | inactive | –
O=C(Nc1nnc(-c2ccccc2Cl)o1)c1nc2ccccc2s1 | inactive | –
COc1ccc(-c2nn(-c3ccccc3)cc2CNCc2cccnc2)c(F)c1 | inactive | –
Cc1ccc2oc(=O)c3cnn(CC(=O)NC4CCN(Cc5ccccc5)CC4)c3c2c1 | inactive | –
CCCCC(=O)NNC(=S)NC(=O)c1ccc(C)cc1 | inactive | –
COc1cc(/C=C/C(=O)c2ccc3c(c2)OCO3)cc(Cl)c1O | inactive | –

Structure (SMILES) | outcome | inhibition
CN(C)C(CNC(=O)C1CC(=O)N(Cc2ccccc2)C1)c1ccccc1 (stereo not drawn) | inactive | –
Cc1ccccc1OCC(=O)NNC(=S)NC(=O)c1ccco1 | inactive | –
O=C(CCc1ccccc1)NNC(=S)NC(=O)c1ccc(Cl)cc1 | inactive | –
CN(CCOc1ccc(Cl)cc1)CC(O)c1ccccc1 (stereo not drawn) | inactive | –
Cc1onc(-c2ccccc2)c1C(=O)NC(=S)NNC(=O)c1ccco1 | inactive | –
CC(NCCC1(Cc2ccccc2Cl)CCOC(C)(C)C1)c1cccs1 (stereo not drawn) | inactive | –
CN(C)C(CNC(=S)Nc1ccc(F)cc1)c1cccnc1 (stereo not drawn) | inactive | –
O=C(COc1ccccc1)NNC(=S)NC(=O)c1ccc(Cl)cc1Cl | inactive | –
CCN1CCN(c2c(S(=O)(=O)c3ccc(C)c(C)c3)cnc3ccc(F)cc23)CC1 | inactive | –
COc1ccc(C(CNC(=O)c2cccc(NS(=O)(=O)c3ccc(C)c(F)c3)c2)N(C)C)cc1 (stereo not drawn) | inactive | –
CCOC(=O)C1(CCOc2ccccc2)CCN(Cc2cnc(C)s2)CC1 | inactive | –
COc1ccc(/C=C/CN2CCCC(C(=O)c3ccc(OC)c(F)c3)C2)cc1 (stereo not drawn) | inactive | –
O=S(=O)(c1ccc(Cl)cc1)N1CCN2CCCC2C1 (stereo not drawn) | inactive | –
OC(CNC1CCCc2ccccc21)COc1ccc2ccccc2c1 (stereo not drawn) | inactive | –
Cc1ccc2[nH]c3c(=O)n(CCc4cnc[nH]4)cnc3c2c1 | inactive | –
Cc1ccn2cc(CCNC(=O)C3CC=CCC3C(=O)O)nc2c1 (stereo not drawn) | inactive | –
CCOC(=O)C1(CCOc2ccccc2)CCN(Cc2ccc(OC)c(O)c2)CC1 | inactive | –
Cc1cc(OCCCn2ccnc2)cc(C)c1Cl | inactive | –
CCn1cc(CN2CCCC(C(=O)Nc3ccc(-c4nc5ccccc5[nH]4)cc3)C2)c(C)n1 (stereo not drawn) | inactive | –
